How the values were obtained:
[1] = tested on: Hepatocyte; assay: Cmax per10'6 cells in Sprague-Dawley rat hepatocytes at 10 uM; format: ADME, Liver; design: dose 10 uM
How it was run: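 Freshly isolated rat hepatocytes were incubated with compound. Intracellular levels of the active phosphonate were followed over time and expressed per 10⁶ cells, giving Cmax and tmax.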

[2] = Drug excretion in Sprague-Dawley rat feces at 2 mg/kg, iv after 96 hrs; format: ADME, organism-based; design: dose 2 mg/kg, route intravenous; conditions: faeces, read-out: Activity
How it was run: (§1)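 Mass balance used male SD rats (n = 6) given [³H]-labelled compound (2 mg/kg, 45.5 mCi/mmol) as an i.v. bolus. Cumulative radioactivity in urine, wash and feces was monitored at 0, 12, 24, 48, 72 and 96 h.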

[3] = AUC (0 to 24 hrs) in Sprague-Dawley rat at 5 mg/kg, iv; format: ADME, organism-based; design: time < 24 hr, dose 5 mg/kg, route intravenous; conditions: plasma
How it was run: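 Male SD rats received MB07344 at 5 mg/kg i.v. Pharmacokinetic parameters, including AUC over 0–24 h, were derived from the temporal plasma concentration profile of MB07344.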

[4] = AUC (0 to 24 hrs) in Sprague-Dawley rat at 10 mg/kg, iv; format: ADME, organism-based; design: time < 24 hr, dose 10 mg/kg, route intravenous; conditions: plasma
How it was run: (§2)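 Male SD rats, naïve or bile duct-cannulated (n = 3 per group), given MB07344 at 10 mg/kg i.v. MB07344 measured in plasma and in collected bile. AUC over 0–24 h taken from the plasma concentration–time profile.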

[5] = Half life in Sprague-Dawley rat at 5 mg/kg, iv; format: ADME, organism-based; design: dose 5 mg/kg, route intravenous; conditions: in vivo
How it was run: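 Male SD rats given a single 5 mg/kg i.v. dose. Half-life derived from the plasma concentration–time profile of the parent compound.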

[6] = target: Thyroid hormone receptor beta (Homo sapiens, UniProt P10828); assay: Displacement of [125I]T3 from recombinant thyroid hormone receptor beta expressed in sf9 cells by scintillation proximity assay
Thyroid hormone receptor beta, sequence (P10828 whole entry): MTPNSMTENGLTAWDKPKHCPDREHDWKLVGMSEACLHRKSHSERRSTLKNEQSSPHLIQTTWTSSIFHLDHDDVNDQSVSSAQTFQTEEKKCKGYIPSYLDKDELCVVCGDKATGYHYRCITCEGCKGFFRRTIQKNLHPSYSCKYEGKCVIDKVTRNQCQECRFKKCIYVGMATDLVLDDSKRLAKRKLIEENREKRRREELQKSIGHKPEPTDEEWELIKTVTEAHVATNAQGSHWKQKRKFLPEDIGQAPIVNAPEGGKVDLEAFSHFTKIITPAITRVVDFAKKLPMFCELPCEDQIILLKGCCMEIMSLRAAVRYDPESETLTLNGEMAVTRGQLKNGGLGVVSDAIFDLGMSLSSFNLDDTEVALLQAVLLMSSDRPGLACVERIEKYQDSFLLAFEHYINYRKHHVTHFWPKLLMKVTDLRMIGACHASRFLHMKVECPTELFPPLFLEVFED

[7] = AUC (0 to 24 hrs) in bile-diverted Sprague-Dawley rat at 10 mg/kg, iv; format: ADME, organism-based; design: time < 24 hr, dose 10 mg/kg, route intravenous; conditions: plasma; how it was run: as §2
[8] = Drug excretion in Sprague-Dawley rat urine at 2 mg/kg, iv after 96 hrs; format: ADME, organism-based; design: dose 2 mg/kg, route intravenous; conditions: read-out: Activity; how it was run: as §1
[9] = Volume of distribution in Sprague-Dawley rat at 5 mg/kg, iv; format: ADME, organism-based; design: dose 5 mg/kg, route intravenous; conditions: in vivo
[10] = Clearance in Sprague-Dawley rat at 5 mg/kg, iv; format: ADME, organism-based; design: dose 5 mg/kg, route intravenous; conditions: in vivo
How it was run: (§3)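 Male SD rats received a 5 mg/kg i.v. dose. Parameters were derived from the plasma concentration–time profile of the parent and its active metabolite.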

[11] = Drug excretion in bile duct-canulated Sprague-Dawley rat bile at 10 mg/kg, iv; format: ADME, organism-based; design: dose 10 mg/kg, route intravenous; conditions: read-out: Activity
How it was run: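 Naïve and bile duct-cannulated SD rats (n = 3 per group) received 10 mg/kg i.v. Compound levels were measured in the collected bile and in plasma.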

[12] = target: Thyroid hormone receptor alpha (Homo sapiens, UniProt P10827); assay: Displacement of [125I]T3 from recombinant thyroid hormone receptor alpha expressed in sf9 cells by scintillation proximity assay
Thyroid hormone receptor alpha, sequence (P10827 whole entry): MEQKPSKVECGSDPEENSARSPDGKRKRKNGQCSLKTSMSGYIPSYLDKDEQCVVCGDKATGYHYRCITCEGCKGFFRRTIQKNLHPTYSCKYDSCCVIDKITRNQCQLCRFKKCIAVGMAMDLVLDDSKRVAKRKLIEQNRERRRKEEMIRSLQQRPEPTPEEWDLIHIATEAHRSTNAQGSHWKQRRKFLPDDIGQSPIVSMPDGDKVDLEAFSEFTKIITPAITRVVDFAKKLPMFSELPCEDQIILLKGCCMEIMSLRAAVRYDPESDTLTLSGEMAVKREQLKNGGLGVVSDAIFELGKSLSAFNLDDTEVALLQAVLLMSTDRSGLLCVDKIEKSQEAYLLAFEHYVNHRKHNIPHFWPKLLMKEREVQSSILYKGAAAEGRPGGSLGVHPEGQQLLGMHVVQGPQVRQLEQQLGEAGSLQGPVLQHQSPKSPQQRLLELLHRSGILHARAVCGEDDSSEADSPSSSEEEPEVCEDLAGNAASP

[13] = Cmax in Sprague-Dawley rat at 5 mg/kg, iv; format: ADME, organism-based; design: dose 5 mg/kg, route intravenous; conditions: in vivo; how it was run: as §3
[14] = Inhibition of CYP3A in Sprague-Dawley rat liver microsome at 10 uM; format: ADME; conditions: microsomes

Q: With `Cc1cc(OCP(=O)(O)O)cc(C)c1Cc1ccc(O)c(C(C)C)c1` [MB07344] as the molecule, how does the Cmax [1] read?
A: 1.77 nmol

Q: And the dose excreted at 96 h [2]?
A: 98%

Q: What about the AUC(0-t) at 24 h [3] of the same molecule?
A: 16600 ng·h/mL

Q: What about the AUC(0-t) at 24 h [4] of the same molecule?
A: 35100 ng·h/mL

Q: What about the half-life [5] of the same molecule?
A: 1.27 h

Q: And the Ki [6]?
A: 2.17 nM

Q: And the AUC(0-t) at 24 h [7]?
A: 48100 ng·h/mL

Q: And the dose excreted at 96 h [8]?
A: 2%

Q: What about the Vd [9] of the same molecule?
A: 0.39 L/kg

Q: What about the clearance [10] of the same molecule?
A: 4.67 mL/min/kg

Q: What about the dose excreted [11] of the same molecule?
A: 50%

Q: What about the Ki [12] of the same molecule?
A: 35.2 nM

Q: What about the Cmax [13] of the same molecule?
A: 40400 ng/mL

Q: What about the Activity [14] of the same molecule?
A: Not Active

Source: ChEMBL document CHEMBL1156517, “Targeting thyroid hormone receptor-beta agonists to the liver reduces cholesterol and triglycerides and improves the therapeutic index” (Proc Natl Acad Sci U S A, 2007)
